Consider five compounds from ChEMBL document CHEMBL1145022, “Hydantoin-substituted 4,6-dichloroindole-2-carboxylic acids as ligands with high affinity for the glycine binding site of the NMDA receptor” (J Med Chem, 2003).

Calls of active or inactive are those of the source. The rule behind the calls is not given here.

The target of series [1] is T1, Sodium channel alpha subunits; brain (Types I, II, III) (Rattus norvegicus) (UniProt P04775+P04774+P08104). Description: Inhibition of [3H]batrachotoxin binding to rat brain sodium channels at 0.1 uM.
The target of series [2] is T1, Sodium channel alpha subunits; brain (Types I, II, III) (Rattus norvegicus). Description: Inhibition of [3H]batrachotoxin binding to rat brain sodium channels at 1 uM.
For series [3] the target is unchanged. Description: Inhibition of [3H]batrachotoxin binding to rat brain sodium channels at 10 uM.
Series [4] can be described thus: Partition coefficient (logP). Type of series: physicochemical. The note with it: octanol/water. An outline of the steps:
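Potentiometric titration in n-octanol/water; each Log P value is the mean of at least three independent experiments.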

For series [5], the target named is T1, Sodium channel alpha subunits; brain (Types I, II, III) (Rattus norvegicus). Description: Affinity for sodium channel site 2 up to 10 uM; Inactive. The series is classed as protein assay.

T1 sequence (P04775 whole entry, looked up, other chains not shown): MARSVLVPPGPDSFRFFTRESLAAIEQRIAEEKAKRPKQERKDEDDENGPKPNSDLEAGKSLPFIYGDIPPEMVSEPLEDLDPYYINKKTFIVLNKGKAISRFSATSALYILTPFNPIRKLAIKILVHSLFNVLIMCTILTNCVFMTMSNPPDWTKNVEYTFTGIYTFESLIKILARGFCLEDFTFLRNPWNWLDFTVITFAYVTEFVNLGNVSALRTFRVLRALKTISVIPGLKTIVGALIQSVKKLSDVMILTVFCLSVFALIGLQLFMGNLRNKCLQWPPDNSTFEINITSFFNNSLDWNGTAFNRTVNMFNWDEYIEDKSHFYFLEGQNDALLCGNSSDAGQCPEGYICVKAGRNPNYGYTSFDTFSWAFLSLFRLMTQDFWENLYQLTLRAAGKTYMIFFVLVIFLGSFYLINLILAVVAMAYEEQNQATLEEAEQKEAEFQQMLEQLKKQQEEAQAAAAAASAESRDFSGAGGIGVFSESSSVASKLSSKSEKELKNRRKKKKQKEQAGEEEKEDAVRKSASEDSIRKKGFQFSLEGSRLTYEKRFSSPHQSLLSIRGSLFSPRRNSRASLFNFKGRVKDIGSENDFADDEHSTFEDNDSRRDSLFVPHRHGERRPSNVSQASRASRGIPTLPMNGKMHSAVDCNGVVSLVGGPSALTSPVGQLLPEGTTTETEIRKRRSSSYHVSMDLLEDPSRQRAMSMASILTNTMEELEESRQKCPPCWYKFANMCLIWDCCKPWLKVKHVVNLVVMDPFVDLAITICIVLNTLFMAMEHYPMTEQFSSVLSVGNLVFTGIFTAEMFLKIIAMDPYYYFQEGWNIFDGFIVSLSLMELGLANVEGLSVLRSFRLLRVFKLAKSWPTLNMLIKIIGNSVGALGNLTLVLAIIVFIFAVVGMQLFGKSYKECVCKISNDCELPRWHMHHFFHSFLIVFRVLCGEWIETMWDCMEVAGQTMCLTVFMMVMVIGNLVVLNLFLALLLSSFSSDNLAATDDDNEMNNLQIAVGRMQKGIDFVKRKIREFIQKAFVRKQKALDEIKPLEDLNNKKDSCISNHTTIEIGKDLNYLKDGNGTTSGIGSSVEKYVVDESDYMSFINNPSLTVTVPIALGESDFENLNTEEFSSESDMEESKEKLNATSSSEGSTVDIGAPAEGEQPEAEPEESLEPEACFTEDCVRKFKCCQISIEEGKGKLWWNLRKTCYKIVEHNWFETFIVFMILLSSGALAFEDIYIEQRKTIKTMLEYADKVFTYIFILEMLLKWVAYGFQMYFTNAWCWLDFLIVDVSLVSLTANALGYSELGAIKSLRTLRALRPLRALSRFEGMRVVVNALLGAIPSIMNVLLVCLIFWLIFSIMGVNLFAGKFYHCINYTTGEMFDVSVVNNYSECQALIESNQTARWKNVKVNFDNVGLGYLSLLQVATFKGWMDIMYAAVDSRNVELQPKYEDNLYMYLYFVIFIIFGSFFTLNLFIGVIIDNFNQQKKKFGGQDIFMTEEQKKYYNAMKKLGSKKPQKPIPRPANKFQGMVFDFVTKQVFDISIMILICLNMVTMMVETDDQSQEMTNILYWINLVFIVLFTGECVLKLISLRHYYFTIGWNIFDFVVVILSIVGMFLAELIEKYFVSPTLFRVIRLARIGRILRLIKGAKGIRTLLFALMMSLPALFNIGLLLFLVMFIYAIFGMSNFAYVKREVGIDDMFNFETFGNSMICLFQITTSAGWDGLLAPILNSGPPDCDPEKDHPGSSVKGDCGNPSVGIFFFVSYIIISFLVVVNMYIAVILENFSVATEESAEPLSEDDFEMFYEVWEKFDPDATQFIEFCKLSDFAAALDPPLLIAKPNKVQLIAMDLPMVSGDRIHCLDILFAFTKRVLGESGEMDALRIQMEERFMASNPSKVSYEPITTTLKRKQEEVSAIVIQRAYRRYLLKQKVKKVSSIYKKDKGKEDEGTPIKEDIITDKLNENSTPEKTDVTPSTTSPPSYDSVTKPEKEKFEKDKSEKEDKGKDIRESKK
T1 sequence (P08104 whole entry, looked up, other chains not shown): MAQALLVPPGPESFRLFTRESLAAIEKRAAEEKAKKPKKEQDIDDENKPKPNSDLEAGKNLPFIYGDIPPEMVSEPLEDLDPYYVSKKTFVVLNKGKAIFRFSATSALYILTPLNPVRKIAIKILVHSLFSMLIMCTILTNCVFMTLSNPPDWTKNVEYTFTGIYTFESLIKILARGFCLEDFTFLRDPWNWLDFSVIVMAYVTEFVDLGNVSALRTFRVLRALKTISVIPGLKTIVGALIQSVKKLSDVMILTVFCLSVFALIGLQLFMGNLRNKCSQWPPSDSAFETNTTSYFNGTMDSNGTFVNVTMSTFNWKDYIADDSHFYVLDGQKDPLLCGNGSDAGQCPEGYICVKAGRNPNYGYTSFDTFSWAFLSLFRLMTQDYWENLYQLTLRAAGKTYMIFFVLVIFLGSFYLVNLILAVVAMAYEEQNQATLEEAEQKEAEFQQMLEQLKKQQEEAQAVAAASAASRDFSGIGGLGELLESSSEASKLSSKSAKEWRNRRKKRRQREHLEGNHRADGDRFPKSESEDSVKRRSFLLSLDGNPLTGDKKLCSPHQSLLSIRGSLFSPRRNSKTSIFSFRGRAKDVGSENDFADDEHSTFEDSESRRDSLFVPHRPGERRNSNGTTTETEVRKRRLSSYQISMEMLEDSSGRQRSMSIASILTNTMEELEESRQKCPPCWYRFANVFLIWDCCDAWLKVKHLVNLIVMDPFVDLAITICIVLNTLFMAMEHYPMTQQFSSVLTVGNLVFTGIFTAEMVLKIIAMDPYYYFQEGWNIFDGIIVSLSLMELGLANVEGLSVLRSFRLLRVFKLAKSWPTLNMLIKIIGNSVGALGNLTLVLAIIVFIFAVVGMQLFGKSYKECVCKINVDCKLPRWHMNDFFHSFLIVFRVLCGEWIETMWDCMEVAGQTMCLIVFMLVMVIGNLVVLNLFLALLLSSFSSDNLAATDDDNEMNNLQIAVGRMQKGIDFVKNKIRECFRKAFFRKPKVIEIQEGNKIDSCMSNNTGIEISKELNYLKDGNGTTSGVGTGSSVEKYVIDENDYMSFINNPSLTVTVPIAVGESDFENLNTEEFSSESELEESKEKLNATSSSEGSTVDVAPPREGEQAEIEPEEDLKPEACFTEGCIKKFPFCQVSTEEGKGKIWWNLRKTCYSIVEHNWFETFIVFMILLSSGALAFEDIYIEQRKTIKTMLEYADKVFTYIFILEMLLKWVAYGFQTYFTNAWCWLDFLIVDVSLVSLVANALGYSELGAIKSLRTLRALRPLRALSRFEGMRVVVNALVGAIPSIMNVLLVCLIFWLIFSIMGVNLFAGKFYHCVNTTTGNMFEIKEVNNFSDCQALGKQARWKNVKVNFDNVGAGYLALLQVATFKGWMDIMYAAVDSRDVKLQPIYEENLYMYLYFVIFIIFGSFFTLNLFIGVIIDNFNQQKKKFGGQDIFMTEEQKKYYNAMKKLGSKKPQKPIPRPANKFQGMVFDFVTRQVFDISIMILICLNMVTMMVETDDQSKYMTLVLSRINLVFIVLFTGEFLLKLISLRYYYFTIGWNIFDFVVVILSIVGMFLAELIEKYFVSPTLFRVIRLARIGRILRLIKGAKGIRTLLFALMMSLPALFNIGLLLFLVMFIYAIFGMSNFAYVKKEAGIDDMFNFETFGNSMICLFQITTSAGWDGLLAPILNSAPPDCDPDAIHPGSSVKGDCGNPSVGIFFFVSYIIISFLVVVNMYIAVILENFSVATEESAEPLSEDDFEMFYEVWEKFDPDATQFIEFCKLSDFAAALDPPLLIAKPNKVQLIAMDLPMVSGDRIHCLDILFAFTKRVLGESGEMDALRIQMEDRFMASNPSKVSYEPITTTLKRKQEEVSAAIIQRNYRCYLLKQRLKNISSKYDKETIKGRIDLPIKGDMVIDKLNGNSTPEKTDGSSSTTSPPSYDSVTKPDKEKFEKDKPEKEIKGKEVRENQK

Broadly, the inhibition is how much of the control response was suppressed. High values mean strong suppression, low ones little suppression. With `CC(C)C1C(=O)N(c2ccccc2)C(=O)N1Cc1c(C(=O)O)[nH]c2cc(Cl)cc(Cl)c12` (stereo not drawn), the inhibition came out at 11% in series [1], 8% in series [2] and 29% in series [3].
Usually logP stands for a log measure of how a compound divides between an organic and an aqueous phase. Read a low logP as lower lipophilicity. `O=C(O)c1[nH]c2cc(Cl)cc(Cl)c2c1CNS(=O)(=O)c1ccccc1` gave a logP in series [4] of 3.1.
Same read-out and setting: next, `O=C(NCc1c(C(=O)O)[nH]c2cc(Cl)cc(Cl)c12)Nc1ccccc1`: 2.83.
On the same count and under the same terms, next, `O=C(NCc1c(C(=O)O)[nH]c2cc(Cl)cc(Cl)c12)c1ccccc1`: 2.36.
`O=C(O)c1[nH]c2cc(Cl)cc(Cl)c2c1CN1CC(=O)N(c2ccccc2)C1=O`: the IA result in series [5] was “inactive”. In series [4], this compound registered a log partition coefficient (logP) of 2.16.
